# Published values from different studies.
# Compare with care: the assays were run in different laboratories.
# Target: Casein kinase I isoform gamma-1 (CSNK1G1, Homo sapiens, UniProt Q9HCP0)
Compound,observed,mode,technique,concentration,measurement,value
Cc1nc(N2CC[C@@H](O)C2)ncc1-c1cc(C(F)(F)F)cc2[nH]ncc12,cell-free assay,,competition with immobilised ligand,1 µM,remaining binding,78%
Cc1cc(NC(=O)c2cccc3cc(-c4cccc5[nH]nc(N)c45)ccc23)ccc1F,enzyme activity,inhibitor,,0.1 µM,activity vs control,90%
CS(=O)(=O)N1CCCC(NC(=O)[C@H](CCC2CCCCC2)NC(=O)c2ccc(CNC(=O)c3cnc4ccccn34)cc2)C1 (some centres unmarked),cell-free assay,,competition with immobilised ligand,0.1 µM,remaining binding,100%
Cc1cnc(NC2CCOCC2)nc1-n1cnc(C(=O)NC(CN)c2cc(F)cc(Cl)c2)c1 (centres unmarked),enzyme activity,inhibitor,radiometric,1 µM,remaining activity,66%
CNC(=O)c1ccc(Nc2ncc(C(F)(F)F)c(NCc3nccnc3N(C)S(C)(=O)=O)n2)cc1,cell-free assay,,competition with immobilised ligand,0.1 µM,remaining binding,82%
CC(C)c1ccc(NC(=O)c2cccs2)c(-c2nc3ccccc3[nH]c2=O)c1,enzyme activity,inhibitor,,1 µM,activity vs control,102%
COc1cc(Cl)c(C(=O)N[C@@H](CN[C@H]2CC[C@@H](N)CC2)Cc2ccc(C#N)cc2)cc1-c1ccc(CN[C@H](C)c2ccc(C)cc2)o1,enzyme activity,inhibitor,,1 µM,remaining activity,87%
Cc1sc(C(=O)NC2COC2)cc1-n1cc(NC(=O)Nc2c(F)cccc2Cl)cn1,enzyme activity,inhibitor,,10 µM,remaining activity,101%
Cc1ccc(Nc2nccc(N(C)c3ccc4c(C)n(C)nc4c3)n2)cc1S(N)(=O)=O,enzyme activity,inhibitor,,10 µM,inhibition,-8%
C[C@@H]1CCN(C(=O)CC#N)C[C@@H]1N(C)c1ncnc2[nH]ccc12,cell-free assay,inhibitor,,0.5 µM,remaining signal,101%
CCCS(=O)(=O)Nc1ccc(F)c(C(=O)c2c[nH]c3ncc(-c4ccc(Cl)cc4)cc23)c1F,enzyme activity,inhibitor,,1 µM,inhibition,< 10%
COc1cc2ncnc(Nc3ccc(Oc4ccccc4)cc3C)c2cc1OC,enzyme activity,inhibitor,,1 µM,inhibition,8%
CNC(=O)c1cc(Oc2ccc(NC(=O)Nc3ccc(Cl)c(C(F)(F)F)c3)cc2)ccn1,enzyme activity,inhibitor,,0.3 µM,inhibition,-16%
Cc1ccc(NC(=O)c2ccc(C)c(C(F)(F)F)c2)cc1C#Cc1nn(C2CCC(O)CC2)c2ncnc(N)c12 (centres unmarked),cell-free assay,,,10 µM,remaining signal,83%
CS(=O)(=O)N1CCCC(NC(=O)[C@H](CCC2CCCCC2)NC(=O)c2ccc(CNc3ncnc4c3nnn4-c3ccccc3)cc2)C1 (some centres unmarked),cell-free assay,,competition with immobilised ligand,0.1 µM,remaining binding,100%
COc1cc2ncnc(Nc3ccc(F)c(Cl)c3)c2cc1OCCCN1CCOCC1,cell-free assay,,,0.5 µM,remaining signal,99.5%
CC(C)(O)c1cncc(-c2nc3ccc(F)cc3n2C2CC2)c1,cell-free assay,,competition with immobilised ligand,1 µM,remaining binding,100%
COc1cc2c(Nc3ccc(Br)cc3F)ncnc2cc1OCC1CCN(C)CC1,cell-free assay,,,0.5 µM,remaining signal,100%
CCS(=O)(=O)c1cc2cc(C[C@@](O)(CC(C)(C)c3ccc(F)cc3C(N)=O)C(F)(F)F)[nH]c2cn1,cell-free assay,,competition with immobilised ligand,1 µM,remaining binding,100%
CC(C)(C)c1nc2c(s1)c1nc(N)ncc1c1ccc(NS(=O)(=O)c3c(F)cccc3F)c(F)c12,enzyme activity,inhibitor,radiometric,1 µM,remaining activity,63%
